# How the values were obtained:
# [1] = Lethal dose in mice after intraperitoneal administration; format: toxicity, organism-based; details: mouse, in vivo, ip
# In short: (§1)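 Male and female mice, three per dose group, were given the compound by the stated route in increments of 0.5 log doses. The LD50 was estimated as an approximate value.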
# Canis familiaris [2] = assay: tested for the percent increase in heart rate (HR) in open chest anesthetized dog at intravenous dosage of 0.10 mg/kg; format: functional, Canis lupus familiaris; details: dose 0.1 mg/kg
# Canis familiaris [3] = assay: Total time in minutes elapsed from the initiation of the change until return to the pretest value of heart rate in coronary sinus of anesthetized dog at intravenous dosage of 0.1 mg/kg; format: functional, Canis lupus familiaris
# Canis familiaris [4] = assay: Total time in minutes elapsed from the initiation of the change until return to the pretest value of oxygen partial pressure in coronary sinus of anesthetized dog at intravenous dosage of 0.01 mg/kg; format: functional, Canis lupus familiaris
# Canis familiaris [5] = assay: Total time in minutes elapsed from the initiation of the change until return to the pretest value of blood pressure in coronary sinus of anesthetized dog at intravenous dosage of 0.01 mg/kg; format: functional, Canis lupus familiaris
# Canis familiaris [6] = assay: Tested for the percent increase in aortic blood pressure (BP) in open chest anesthetized dog at intravenous dosage of 0.10 mg/kg; format: functional, Canis lupus familiaris, Artery; details: dose 0.1 mg/kg
# In short: (§2)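 Open-chest anesthetized dogs, compound given iv at the stated dose. Aortic blood pressure is reported as the change from the control (pre-dose) value. Other set-up follows the group's earlier cardiovascular protocol.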
# Canis familiaris [7] = assay: Tested for percent increase in coronary sinus partial pressure of oxygen (PO2) in open chest anesthetized dog at intravenous dosage of 0.01 mg/kg; format: functional, Canis lupus familiaris
# Canis familiaris [8] = assay: Total time in minutes elapsed from the initiation of the change until return to the pretest value of oxygen partial pressure in coronary sinus of anesthetized dog at intravenous dosage of 0.1 mg/kg; format: functional, Canis lupus familiaris
# Canis familiaris [9] = assay: Total time in minutes elapsed from the initiation of the change until return to the pretest value of heart rate in coronary sinus of anesthetized dog at intravenous dosage of 0.01 mg/kg; format: functional, Canis lupus familiaris
# Canis familiaris [10] = assay: Total time in minutes elapsed from the initiation of the change until return to the pretest value of blood pressure in coronary sinus of anesthetized dog at intravenous dosage of 0.1 mg/kg; format: functional, Canis lupus familiaris
# Canis familiaris [11] = assay: Tested for the percent increase in coronary sinus partial pressure of oxygen (PO2) in open chest anesthetized dog at intravenous dosage of 0.10 mg/kg; format: functional, Canis lupus familiaris; details: dose 0.1 mg/kg
# [12] = Lethal dose in mice after peroral administration; format: toxicity, organism-based; details: mouse, in vivo, po; in short: as §1
# Canis familiaris [13] = assay: Tested for the percent increase in aortic blood pressure (BP) in open chest anesthetized dog at intravenous dosage of 0.01 mg/kg; format: functional, Canis lupus familiaris, Artery; in short: as §2
# Canis familiaris [14] = assay: Total time in minutes elapsed from the initiation of the change until return to the pretest value of blood pressure in coronary sinus of anesthetized dog at intravenous dosage of 1.00 mg/kg; format: functional, Canis lupus familiaris
# Canis familiaris [15] = assay: Tested for percent increase in coronary sinus partial pressure of oxygen (PO2) in open chest anesthetized dog at intravenous dosage of 1.00 mg/kg; format: functional, Canis lupus familiaris
# Canis familiaris [16] = assay: Tested for the percent increase in aortic blood pressure (BP) in open chest anesthetized dog at intravenous dosage of 1.00 mg/kg; format: functional, Canis lupus familiaris, Artery; in short: as §2
# Canis familiaris [17] = assay: Total time in minutes elapsed from the initiation of the change until return to the pretest value of oxygen partial pressure in coronary sinus of anesthetized dog at intravenous dosage of 1 mg/kg; format: functional, Canis lupus familiaris
# In short: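 Open-chest anesthetized dogs given compound by intravenous injection. Coronary sinus PO2 was monitored, and duration was the total time in minutes from the onset of the change until return to the pretest value.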
# Canis familiaris [18] = assay: Total time in minutes elapsed from the initiation of the change until return to the pretest value of heart rate in coronary sinus of anesthetized dog at intravenous dosage of 1 mg/kg; format: functional, Canis lupus familiaris
# Canis familiaris [19] = assay: tested for percent increase in coronary sinus partial pressure of oxygen (PO2) in open chest anesthetized dog at intravenous dosage of 1 mg/kg; format: functional, Canis lupus familiaris
# Canis familiaris [20] = assay: Total time in minutes elapsed from the initiation of the change until return to the pretest value of blood pressure in coronary sinus of anesthetized dog at intravenous dosage of 1 mg/kg; format: functional, Canis lupus familiaris
# Canis familiaris [21] = assay: tested for the percent increase in heart rate (HR) in open chest anesthetized dog at intravenous dosage of 1 mg/kg; format: functional, Canis lupus familiaris
# Canis familiaris [22] = assay: tested for the percent increase in aortic blood pressure (BP) in open chest anesthetized dog at intravenous dosage of 1 mg/kg; format: functional, Canis lupus familiaris, Artery
# In short: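 Open-chest anesthetized dogs received intravenous doses. Aortic blood pressure was recorded as the change from control.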
# Mus musculus [23] = assay: Tested for the lethal dose in mice after administration intraperitoneally; format: functional; details: ip; in short: as §1
# Mus musculus [24] = assay: Tested for the lethal dose in mice after administration perorally; format: functional; details: po; in short: as §1
# Canis familiaris [25] = assay: Tested for the percent increase in aortic blood pressure (BP) in open chest anesthetized dog at intravenous dosage of 0.001 mg/kg; format: functional, Canis lupus familiaris, Artery; in short: as §2
# Canis familiaris [26] = assay: Total time in minutes elapsed from the initiation of the change until return to the pretest value of blood pressure in coronary sinus of anesthetized dog at intravenous dosage of 0.001 mg/kg; format: functional, Canis lupus familiaris
# Canis familiaris [27] = assay: Total time in minutes elapsed from the initiation of the change until return to the pretest value of heart rate in coronary sinus of anesthetized dog at intravenous dosage of 0.001 mg/kg; format: functional, Canis lupus familiaris
# Canis familiaris [28] = assay: Tested for percent increase in coronary sinus partial pressure of oxygen (PO2) in open chest anesthetized dog at intravenous dosage of 0.001 mg/kg; format: functional, Canis lupus familiaris
# Canis familiaris [29] = assay: Total time in minutes elapsed from the initiation of the change until return to the pretest value of oxygen partial pressure in coronary sinus of anesthetized dog at intravenous dosage of 0.001 mg/kg; format: functional, Canis lupus familiaris
# Canis familiaris [30] = assay: Total time in minutes elapsed from the initiation of the change until return to the pretest value of oxygen partial pressure in coronary sinus of anesthetized dog at intravenous dosage of 0.10 mg/kg; format: functional, Canis lupus familiaris; details: dose 0.1 mg/kg
# Canis familiaris [31] = assay: Tested for the percent increase in coronary sinus partial pressure of oxygen (PO2) in open chest anesthetized dog at intravenous dosage of 1.00 mg/kg; format: functional, Canis lupus familiaris
# Canis familiaris [32] = assay: tested for percent increase in coronary sinus partial pressure of oxygen (PO2) in open chest anesthetized dog at intravenous dosage of 0.10 mg/kg; format: functional, Canis lupus familiaris; details: dose 0.1 mg/kg
structure (smiles),measurement,setting,value
CONC(=O)[C@H]1O[C@@H](n2cnc3c(N)ncnc32)[C@H](O)[C@@H]1O,LD50,[1],20 mg/kg
same,HR,Canis familiaris [2],2%
same,Duration,Canis familiaris [3],10 min
same,Duration,Canis familiaris [4],60 min
same,Duration,Canis familiaris [5],41 min
same,BP,Canis familiaris [6],39%
same,PO2,Canis familiaris [7],157%
same,Duration,Canis familiaris [8],90 min
same,Duration,Canis familiaris [9],60 min
same,Duration,Canis familiaris [10],90 min
same,PO2,Canis familiaris [11],143%
same,LD50,[12],50 mg/kg
same,BP,Canis familiaris [13],9%
CNC(=O)[C@H]1O[C@@H](n2cnc3c(N)ncnc32)[C@H](O)[C@@H]1O,LD50,[1],5 mg/kg
same,Duration,Canis familiaris [4],14 min
same,Duration,Canis familiaris [5],60 min
same,PO2,Canis familiaris [7],105%
same,Duration,Canis familiaris [8],240 min
same,Duration,Canis familiaris [9],240 min
same,Duration,Canis familiaris [10],240 min
same,PO2,Canis familiaris [11],215%
same,LD50,[12],20 mg/kg
CN(C)C(=O)[C@H]1OC(n2cnc3c(N)ncnc32)[C@H](O)[C@@H]1O (some centres undefined),Duration,Canis familiaris [14],0 min
same,LD50,[1],50 mg/kg
same,PO2,Canis familiaris [15],0%
same,BP,Canis familiaris [16],0%
same,Duration,Canis familiaris [17],0 min
same,LD50,[12],1000 mg/kg
same,Duration,Canis familiaris [18],0 min
Nc1ncnc2c1ncn2C1O[C@H](C(=O)NCc2ccccc2)[C@@H](O)[C@H]1O (some centres undefined),PO2,Canis familiaris [19],48%
same,Duration,Canis familiaris [20],60 min
same,Duration,Canis familiaris [17],60 min
same,HR,Canis familiaris [21],13%
same,BP,Canis familiaris [22],5 mmHg
same,LD50,Mus musculus [23],200 mg/kg
same,LD50,Mus musculus [24],> 1000 mg/kg
same,Duration,Canis familiaris [18],24 min
CCNC(=O)[C@H]1OC(n2cnc3c(N)[n+]([O-])cnc32)[C@H](O)[C@@H]1O (some centres undefined),BP,Canis familiaris [25],27 mmHg
same,Duration,Canis familiaris [26],120 min
same,Duration,Canis familiaris [27],120 min
same,PO2,Canis familiaris [28],37%
same,Duration,Canis familiaris [29],120 min
CCOCCNC(=O)[C@H]1OC(n2cnc3c(N)ncnc32)[C@H](O)[C@@H]1O (some centres undefined),LD50,[1],50 mg/kg
same,BP,Canis familiaris [16],15%
same,Duration,Canis familiaris [20],120 min
same,Duration,Canis familiaris [17],120 min
same,Duration,Canis familiaris [9],0 min
same,Duration,Canis familiaris [10],1 min
same,LD50,[12],> 1000 mg/kg
same,Duration,Canis familiaris [30],6 min
same,BP,Canis familiaris [13],8%
same,Duration,Canis familiaris [18],120 min
same,PO2,Canis familiaris [31],135%
CCCCNC(=O)[C@H]1OC(n2cnc3c(N)ncnc32)[C@H](O)[C@@H]1O (some centres undefined),HR,Canis familiaris [2],16%
same,PO2,Canis familiaris [32],30%
same,Duration,Canis familiaris [3],40 min
same,BP,Canis familiaris [6],5%
same,Duration,Canis familiaris [8],30 min
same,Duration,Canis familiaris [10],40 min

# — ChEMBL document CHEMBL1121608, “Modification of the 5' position of purine nucleosides. 2. Synthesis and some cardiovascular properties of adenosine-5'-(N-substituted)carboxamides” (J Med Chem, 1980)
